# Compound activity deposited in PubChem BioAssay by several laboratories.
# Sampled rows, rich in hits. Any-hit rate of the full collection: about 3.7%.
# Efa HMGR inh – inhibitors of class II HMG-CoA reductase from Enterococcus faecalis | actives 0.41% (n = 190,000) | purified E. faecalis HMGR, NADPH absorbance 340 nm kinetic | inhibition, % at 10 µM;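 active = inhibition above a set limit, the median over all tested compounds plus 3 SD, cut at about 9.5% in these data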;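 also: enzyme runs in reverse so mevalonate oxidation gives rising NADPH absorbance; 0% = complete reaction with DMSO and 100% = background rate lacking mevalonate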
# RAM network inh – inhibitors of the yeast RAM network. S. cerevisiae dse1pr::URA3 reporter, 5-FOA growth OD615, 2 d; analog-sensitive cbk1-as2 kinase mutant strain. inhibition, % at 50 µM. actives 1.8% (n = 190,000). AID 868;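 active = inhibition above a set limit, 3 SD over mean compound inhibition, cut at about 8.4% in these data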;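 also: 0% = DMSO-only wells with no growth and 100% = 10 µM 1-NA-PP1 full growth; inhibition rescues growth on 5-FOA so higher OD means more RAM inhibition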
# BB579 growth dn – yeast BB579 growth reduction in restrictive medium | S. cerevisiae BB579 growth, OD615, 48 h | inhibition, % at 10 µM | actives 0.51% (n = 140,000);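 active = inhibition above a set limit, 3 SD over the mean compound inhibition, cut at about 44% in these data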
#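 Test system: S. cerevisiae DeaD strain BB579 yeast; Medium: restrictive CSMM-D medium; Compound: one dose, 10 µM compound with 0.25% DMSO; Incubation: 4 h cell preincubation, 48 h compound exposure, 30 °C humidified; Signal: OD at 615 nm; Benchmarks: amphotericin B at 10 µg/mL as positive control.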
# Yeast lifespan up – extends the lifespan of yeast; inhibition of the nicotinamide effect, % at 10 µM; S. cerevisiae growth with nicotinamide, OD615; deaD strain in restrictive glucose medium; actives 0.68% (n = 130,000);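 active = inhibition above a set limit, placed 3 SD over the median of all compounds, cut at about 26% in these data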;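 also: 0% = nicotinamide-treated wells and 100% = cells grown without nicotinamide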
#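 Assay system: engineered S. cerevisiae DeaD replicative-lifespan strain, galactose-grown log-phase cells; Buffer or medium: CSMM-D glucose medium, restrictive; Probe or stimulus: nicotinamide 1.5 mM; Compound: single dose 10 µM compound, 0.25% DMSO; Schedule: 4 h preincubation then 48 h treatment at 30 °C; Technique: OD615 measurement.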
# Insulin prom inh – TRM-6 insulin promoter activity inhibition | AID 1273 | actives 0.9% (n = 130,000) | inhibition, % at 2 µM | TRM-6 cells (human fetal islet line), insulin promoter-eGFP reporter, imaging; reporter expression induced with tamoxifen;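 active = inhibition above the mean plus 3 SD, with well images judged a real hit on visual review, cut at about 60% in these data, passing the limit was not always enough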
# Numbers without * were called inactive; / = not tested or not shown.
SMILES,Efa HMGR inh,RAM network inh,BB579 growth dn,Yeast lifespan up,Insulin prom inh
CCCCC(CC)CNC(=O)C(Cc1ccccc1)NS(=O)(=O)c1ccc2c(c1)CCC(=O)N2 (stereo not given),1,2,/,/,/
Nc1c(-c2ccccc2)nc(Cl)nc1-c1ccccc1,0,2,-16,-5,/
O=C1c2ccccc2C(=O)N1CSc1nnnn1-c1ccccc1,-6,1,-28,-10,-5
O=C(C1=C(O)/C(=C/c2ccc(O)cc2)CCC1)C(F)(F)F,-4,-2,100*,/,-160
NS(=O)(=O)c1ccc(Nc2nc3ccccc3nc2NS(=O)(=O)c2cccc([N+](=O)[O-])c2)cc1,-1,8.6*,/,/,/
O=C(COc1ccc([N+](=O)[O-])cc1)Nc1ccc(C(=O)Nc2ccccc2C(=O)O)cc1,3,1,/,/,/
Cc1cccc(C=Nc2ccc3c(c2)oc2ccccc23)c1O,3,1,-7,-2,/
COc1ccc(C(=O)O)cc1F,3,0,4,-7,79*
CCN(CC)S(=O)(=O)c1ccc(C)c(NS(=O)(=O)c2cc(/C=C/C(=O)O)cc(OC)c2OC)c1,-5,-1,/,/,/
Cc1cc(C(=O)CN2C(=O)NC(c3ccccc3)(c3ccccc3)C2=O)c(C)n1Cc1ccccc1,3,7,-43,-1,42
O=C1CC(c2ccc(F)cc2)C(n2cncn2)C(O)=C1C1NCCc2ccccc21 (stereo not given),-7,2,/,/,69
CCC(Sc1ccc2nnc(-c3cccnc3)n2n1)C(=O)OC (stereo not given),9.6*,1,/,/,-100
CCOC(=O)N1CCN(C(=O)C2CCN(Cc3cccc(OCc4ccccc4)c3)CC2)CC1,-5,0,-4,6,-53
COC(=O)c1ccc(COC(=O)CCc2nc(-c3ccccc3)c(-c3ccccc3)o2)cc1,1,11*,-37,-12,20
Cc1cc(-c2ccco2)c(C#N)c2nc3ccccc3n12,2,5,89*,-32,-19
COCCCNC(=O)CN1C(=O)/C(=C\c2ccc(C)cc2)Sc2ccccc21,-4,6,-24,1,-15
CCOc1ccc(C(=O)SC2=NCCS2)cc1,-1,0,-48,52*,/
COc1ccc(-c2nc(CCNC(=O)c3cccs3)cs2)cc1,-10,-1,-3,-12,/
CNS(=O)(=O)c1ccc2nc(NC(=O)c3ccc(N4C(=O)CCC4=O)cc3)sc2c1,10*,4,/,/,7
Cc1cc(C(C)C)n2c(nc3ccccc32)c1C#N,-3,3,/,/,/
Cc1ccc(NC(=O)c2cc(NC(=O)CCC(=O)O)ccc2N2CCCCC2)cc1,2,9.0*,-31,-9,17
CCc1c(C)c(C#N)c2nc3ccccc3n2c1Cl,-1,6,18,28*,-153
COc1c(F)c(F)c(C(=O)Nc2ccc3oc(-c4ccncc4)nc3c2)c(F)c1F,-3,8.9*,-14,-11,56
Cc1ccc(C(=O)Oc2ccc(Cl)c3cccnc23)cc1[N+](=O)[O-],/,1,68*,-28,-53
Cc1cc(C)nc(N/N=C/C2=C(N3CCOCC3)C(=C\c3ccc(Cl)cc3)/CC2)n1,1,1,52*,-2,9
SMILES,Efa HMGR inh,RAM network inh,BB579 growth dn,Yeast lifespan up,Insulin prom inh
NNC(=O)c1cccc(COc2ccc3c(c2)CCC3)c1,-8,-1,51*,-5,-75
Cc1cccc2c1N(CCCOc1ccccc1)C(=O)C2=O,-8,-1,-6,-4,-36
COc1ccccc1NC(=O)c1sc(NC(=O)c2ccco2)c(C#N)c1C,-2,1,-14,-5,93*
C=CCN1C(C(=O)c2ccccc2)=C(OC(=O)COc2ccccc2)c2ccccc2S1(=O)=O,-4,6,90*,-2,-7
CCCCC(=O)C1=C(N2CCCC2)CC(C)(C)CC1=O,12*,0,-28,/,28
COc1ccc(/C=C2/SC(=O)N(CCNC(=O)C3CCCN3C(=O)c3cccs3)C2=O)cc1 (stereo not given),0,8,-9,-2,-30
COc1cccc(C(=O)OCC(=O)c2c[nH]c3ccccc23)c1O,-3,0,/,/,/
O=C(O)C1CCCCC1C(=O)NCCc1ccc(F)cc1 (stereo not given),1,1,/,/,/
CCC(=O)Nc1ccc(N2CCN(S(C)(=O)=O)CC2)cc1,-6,0,-47,3,26
O=C(Nc1ccc(Cl)cc1)Nc1ccc(S(=O)(=O)Nc2ncccn2)cc1,-3,5,/,/,/
COCCNC(=S)N(CCc1c(C)[nH]c2ccc(Cl)cc12)Cc1cccs1,-2,9.8*,/,/,-111
CCOC(=O)c1cnn(-c2nc(-c3ccccc3)cs2)c1C(F)(F)F,-21,10*,2,-27,-19
N#Cc1nc(COc2ccccc2)oc1N1CCN(Cc2ccccc2)CC1,1,1,-33,-6,/
CC1=NN(Cc2c(C)nn(Cc3ccccc3)c2C)C(C)(C)C1,-2,-1,/,/,/
O=C(COc1ccccc1)NNC1=NS(=O)(=O)c2ccccc21,-2,1,/,/,/
CCCCCCSc1nc(O)c(C2OC(=O)c3c2ccc(OC)c3OC)c(=O)n1-c1ccccc1 (stereo not given),0,8.6*,-26,2,13
COc1ccc(O[C@H]2C=C[C@@H](c3ccccc3)O[C@@H]2COC(=O)CC/C(C)=N/O[C@@H](C)c2cn([C@H](CO)Cc3ccccc3)nn2)cc1,-2,11*,-60,3,-86
O=C1C(=O)N(C2CCCC2)C(=O)N1Cc1c(F)cccc1Cl,-4,3,/,/,27
CCC(=O)Nc1ccc(S(=O)(=O)NCCc2ccccc2)cc1,2,0,-78,10,-33
Cc1ccccc1NC(=O)Cn1nnc(C(=O)NCc2ccco2)c1N,13*,3,/,/,25
Cn1c(=O)c2c(nc(NCC3CCCO3)n2Cc2ccccc2)n(C)c1=O (stereo not given),7,1,-4,/,81*
CS(=O)(=O)N1CCc2cc(S(=O)(=O)N3CCCCC3)ccc21,16*,1,/,/,55
CC(=O)n1nc(-c2ccccc2)nc1NCc1cccs1,-6,1,/,/,/
O=C1C=C(c2ccccc2)C(=O)N1Nc1ccccc1,-5,-1,44*,5,-21
Cc1cccnc1Nc1nc(-c2ccccn2)cs1,-5,1,95*,-15,-143
COc1ccccc1NC(=O)c1ccc(NC(=O)CSc2nncn2C)cc1,-12,8,-28,-6,/
Cc1cc(C)c2nc(NNC(=O)c3ccc(S(=O)(=O)N4CCc5ccccc5C4)cc3)sc2c1,-6,2,31,1,-256
Cc1ccc(CSc2ncnc3c2cnn3-c2ccccc2)cc1,1,7,-28,2,/
CC(C)c1ccc(NC(=O)CCCN2C(=S)NC(C)(C)CC2C)cc1 (stereo not given),-8,1,/,/,/
CCCC1=NN(c2ccc([N+](=O)[O-])cc2)C(=O)/C1=C\N(C)C,-7,7,-32,-7,25
